# According to ChEMBL document CHEMBL1275372, “Conformationally restricted homotryptamines. Part 7: 3-cis-(3-aminocyclopentyl)indoles as potent selective serotonin reuptake inhibitors” (J Med Chem, 2010):
# Active and inactive are the calls of the source. The calls are words filed in the database; no cut-off is given here.
# Key:
# [1] = target: Sodium-dependent serotonin transporter (Homo sapiens, UniProt P31645); assay: Binding affinity to human SERT
# [2] = target: Sodium-dependent noradrenaline transporter (Homo sapiens, UniProt P23975); assay: Binding affinity to human NET
# [3] = target: Sodium-dependent dopamine transporter (Homo sapiens, UniProt Q01959); assay: Binding affinity to human DAT
# [4] = target: T1, 5-hydroxytryptamine receptor 1A (Homo sapiens, UniProt P08908); assay: Binding affinity to 5HT1A receptor
# T1 sequence (P08908 whole entry): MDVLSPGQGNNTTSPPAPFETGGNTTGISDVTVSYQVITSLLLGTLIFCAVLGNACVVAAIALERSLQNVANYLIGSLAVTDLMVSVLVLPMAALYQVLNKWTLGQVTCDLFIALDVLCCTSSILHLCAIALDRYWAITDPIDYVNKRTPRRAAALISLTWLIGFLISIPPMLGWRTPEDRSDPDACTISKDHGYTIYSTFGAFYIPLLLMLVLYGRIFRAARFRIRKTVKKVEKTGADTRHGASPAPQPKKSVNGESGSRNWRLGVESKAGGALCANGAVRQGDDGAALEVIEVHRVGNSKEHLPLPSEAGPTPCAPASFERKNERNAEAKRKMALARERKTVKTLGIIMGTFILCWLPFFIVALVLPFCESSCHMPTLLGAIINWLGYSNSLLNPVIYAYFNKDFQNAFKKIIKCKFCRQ
# [5] = target: 5-hydroxytryptamine receptor 1B (Homo sapiens, UniProt P28222); assay: Binding affinity to 5HT1B receptor
# [6] = target: 5-hydroxytryptamine receptor 2A (Homo sapiens, UniProt P28223); assay: Binding affinity to 5HT2A receptor
# [7] = target: 5-hydroxytryptamine receptor 2B (Homo sapiens, UniProt P41595); assay: Binding affinity to 5HT2B receptor
# [8] = target: T2, 5-hydroxytryptamine receptor 2C (Homo sapiens, UniProt P28335); assay: Binding affinity to 5HT2C receptor
# T2 sequence (P28335 whole entry): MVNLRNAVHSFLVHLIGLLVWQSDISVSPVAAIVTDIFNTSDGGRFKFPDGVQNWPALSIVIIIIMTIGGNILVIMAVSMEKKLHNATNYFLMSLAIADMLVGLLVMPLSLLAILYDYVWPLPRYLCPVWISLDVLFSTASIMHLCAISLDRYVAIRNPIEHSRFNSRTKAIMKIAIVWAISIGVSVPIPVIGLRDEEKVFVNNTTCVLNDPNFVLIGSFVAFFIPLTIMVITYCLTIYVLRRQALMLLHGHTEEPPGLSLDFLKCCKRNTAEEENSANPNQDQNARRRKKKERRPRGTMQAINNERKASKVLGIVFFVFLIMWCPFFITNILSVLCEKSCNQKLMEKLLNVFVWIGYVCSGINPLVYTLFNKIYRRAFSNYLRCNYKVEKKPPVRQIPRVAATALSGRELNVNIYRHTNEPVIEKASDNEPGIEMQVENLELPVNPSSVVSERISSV
# [9] = target: 5-hydroxytryptamine receptor 4 (Homo sapiens, UniProt Q13639); assay: Binding affinity to 5HT4 receptor
# [10] = target: 5-hydroxytryptamine receptor 5A (Homo sapiens, UniProt P47898); assay: Binding affinity to 5HT5A receptor
# [11] = target: 5-hydroxytryptamine receptor 6 (Homo sapiens, UniProt P50406); assay: Binding affinity to 5HT6 receptor
# [12] = target: 5-hydroxytryptamine receptor 7 (Homo sapiens, UniProt P34969); assay: Binding affinity to 5HT7 receptor
# D(1A) dopamine receptor = D(1A) dopamine receptor (Homo sapiens, UniProt P21728); assay: Binding affinity to dopamine D1
# D(2) dopamine receptor = D(2) dopamine receptor (Homo sapiens, UniProt P14416); assay: Binding affinity to dopamine D2
# Rattus norvegicus [13] = assay: Increase in extracellular serotonin levels in po dosed rat frontal cortex; assay type: functional, organism-based
# Procedure, shortened: (§1)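 In vivo microdialysis in rat frontal cortex measuring extracellular serotonin. Oral doses were 1 and 3 mg/kg, with a reference SSRI at 5 mg/kg po; an iv arm used 1.0 mg/kg. Change is expressed as percent increase over vehicle-treated controls, with significance tested against vehicle.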
# Rattus norvegicus [14] = assay: Increase in extracellular serotonin levels in rat frontal cortex at 3 mg/kg, po by microdialysis method relative to untreated control; assay type: functional; procedure, shortened: as §1
# Rattus norvegicus [15] = assay: Increase in extracellular serotonin levels in rat frontal cortex at 5 mg/kg, po by microdialysis method relative to untreated control; assay type: functional, organism-based; design: dose 5 mg/kg; procedure, shortened: as §1
# Brain = assay: Drug concentration in rat brain at 3 mg/kg, po after 2 hrs by microdialysis method; assay type: ADME, organism-based; design: dose 3 mg/kg, route oral; details: in vivo
# Procedure, shortened: (§2)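 Rats dosed orally at 3 mg/kg as part of the frontal-cortex microdialysis experiments. Drug levels in brain and plasma sampled at 2 h after dosing. Oral bioavailability, Tmax and half-life are reported from the same oral 3 mg/kg dosing in rat.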
# [16] = Drug concentration in rat plasma at 3 mg/kg, po after 2 hrs by microdialysis method; assay type: ADME, organism-based; design: dose 3 mg/kg, route oral; procedure, shortened: as §2
# [17] = Oral bioavailability in rat plasma at 3 mg/kg by microdialysis method; assay type: ADME, organism-based; procedure, shortened: as §2
# [18] = Tmax in rat at 3 mg/kg, po by microdialysis method; assay type: ADME, organism-based; design: dose 3 mg/kg, route oral; details: in vivo; procedure, shortened: as §2
# [19] = Half life in rat at 3 mg/kg, po by microdialysis method; assay type: ADME, organism-based; design: dose 3 mg/kg, route oral; details: in vivo; procedure, shortened: as §2
# Sequence of Sodium-dependent serotonin transporter (P31645 whole entry): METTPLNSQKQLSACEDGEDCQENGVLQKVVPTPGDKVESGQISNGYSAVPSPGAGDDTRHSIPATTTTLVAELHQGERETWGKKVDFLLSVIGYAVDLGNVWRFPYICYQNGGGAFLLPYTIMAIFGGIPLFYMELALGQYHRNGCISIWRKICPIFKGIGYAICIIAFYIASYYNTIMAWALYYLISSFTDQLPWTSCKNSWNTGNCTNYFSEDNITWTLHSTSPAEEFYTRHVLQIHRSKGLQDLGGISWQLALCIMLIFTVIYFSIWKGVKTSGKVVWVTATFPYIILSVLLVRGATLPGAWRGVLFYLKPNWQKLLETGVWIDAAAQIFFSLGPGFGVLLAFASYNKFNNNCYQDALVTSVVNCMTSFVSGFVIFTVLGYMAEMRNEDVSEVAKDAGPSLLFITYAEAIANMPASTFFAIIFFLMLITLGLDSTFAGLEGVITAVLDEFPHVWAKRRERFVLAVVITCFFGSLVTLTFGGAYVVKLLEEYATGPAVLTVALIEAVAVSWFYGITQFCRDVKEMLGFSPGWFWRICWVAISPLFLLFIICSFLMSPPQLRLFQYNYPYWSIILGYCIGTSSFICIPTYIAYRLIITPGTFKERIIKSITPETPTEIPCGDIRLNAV
# Sequence of 5-hydroxytryptamine receptor 4 (Q13639 whole entry): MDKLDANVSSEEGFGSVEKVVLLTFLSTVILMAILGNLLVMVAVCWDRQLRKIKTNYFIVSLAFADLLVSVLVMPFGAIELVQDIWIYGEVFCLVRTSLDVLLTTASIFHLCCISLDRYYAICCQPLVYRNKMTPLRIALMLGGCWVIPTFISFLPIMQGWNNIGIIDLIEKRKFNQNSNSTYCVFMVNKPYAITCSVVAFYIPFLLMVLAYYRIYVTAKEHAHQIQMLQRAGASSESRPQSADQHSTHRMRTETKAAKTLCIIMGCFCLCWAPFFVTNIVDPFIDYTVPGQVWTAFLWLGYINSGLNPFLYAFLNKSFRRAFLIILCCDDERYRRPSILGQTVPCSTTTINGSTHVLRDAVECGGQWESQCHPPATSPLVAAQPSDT
# Sequence of 5-hydroxytryptamine receptor 1B (P28222 whole entry): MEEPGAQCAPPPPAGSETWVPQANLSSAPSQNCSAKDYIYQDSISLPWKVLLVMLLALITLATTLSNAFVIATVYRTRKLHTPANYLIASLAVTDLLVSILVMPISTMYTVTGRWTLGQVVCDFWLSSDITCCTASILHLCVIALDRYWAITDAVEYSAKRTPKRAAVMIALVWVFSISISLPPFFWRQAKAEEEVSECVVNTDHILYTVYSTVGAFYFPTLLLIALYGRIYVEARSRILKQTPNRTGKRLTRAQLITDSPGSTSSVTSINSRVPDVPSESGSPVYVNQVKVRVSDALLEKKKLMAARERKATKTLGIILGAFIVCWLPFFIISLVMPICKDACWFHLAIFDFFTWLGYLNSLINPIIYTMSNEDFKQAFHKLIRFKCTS
# Sequence of 5-hydroxytryptamine receptor 2A (P28223 whole entry): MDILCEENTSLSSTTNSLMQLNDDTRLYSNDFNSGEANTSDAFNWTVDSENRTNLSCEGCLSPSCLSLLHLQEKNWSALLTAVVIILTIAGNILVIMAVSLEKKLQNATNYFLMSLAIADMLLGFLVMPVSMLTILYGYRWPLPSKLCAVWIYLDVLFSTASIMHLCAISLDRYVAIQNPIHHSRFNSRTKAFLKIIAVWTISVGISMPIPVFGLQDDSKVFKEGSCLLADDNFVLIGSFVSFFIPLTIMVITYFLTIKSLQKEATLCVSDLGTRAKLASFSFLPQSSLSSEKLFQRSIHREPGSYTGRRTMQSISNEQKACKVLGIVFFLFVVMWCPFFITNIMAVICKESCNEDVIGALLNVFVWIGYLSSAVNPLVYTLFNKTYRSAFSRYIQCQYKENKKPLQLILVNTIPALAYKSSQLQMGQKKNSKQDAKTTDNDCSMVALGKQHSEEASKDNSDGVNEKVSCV
# Sequence of Sodium-dependent noradrenaline transporter (P23975 whole entry): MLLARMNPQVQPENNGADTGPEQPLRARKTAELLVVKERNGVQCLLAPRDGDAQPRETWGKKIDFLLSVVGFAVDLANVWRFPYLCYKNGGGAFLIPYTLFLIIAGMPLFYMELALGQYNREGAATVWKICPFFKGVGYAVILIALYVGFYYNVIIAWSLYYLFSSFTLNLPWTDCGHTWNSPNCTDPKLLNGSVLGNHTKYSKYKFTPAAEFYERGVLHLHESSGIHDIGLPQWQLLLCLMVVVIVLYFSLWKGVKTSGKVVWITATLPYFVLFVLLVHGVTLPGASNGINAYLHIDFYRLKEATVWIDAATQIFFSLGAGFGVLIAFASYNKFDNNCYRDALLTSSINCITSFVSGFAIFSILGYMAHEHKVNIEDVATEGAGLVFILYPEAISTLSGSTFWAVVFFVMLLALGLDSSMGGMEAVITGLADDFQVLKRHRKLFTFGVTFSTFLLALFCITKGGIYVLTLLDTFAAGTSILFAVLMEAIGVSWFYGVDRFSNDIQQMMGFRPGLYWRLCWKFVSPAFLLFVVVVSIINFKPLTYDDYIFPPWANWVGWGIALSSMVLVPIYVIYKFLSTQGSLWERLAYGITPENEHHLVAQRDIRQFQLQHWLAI
# Sequence of D(2) dopamine receptor (P14416 whole entry): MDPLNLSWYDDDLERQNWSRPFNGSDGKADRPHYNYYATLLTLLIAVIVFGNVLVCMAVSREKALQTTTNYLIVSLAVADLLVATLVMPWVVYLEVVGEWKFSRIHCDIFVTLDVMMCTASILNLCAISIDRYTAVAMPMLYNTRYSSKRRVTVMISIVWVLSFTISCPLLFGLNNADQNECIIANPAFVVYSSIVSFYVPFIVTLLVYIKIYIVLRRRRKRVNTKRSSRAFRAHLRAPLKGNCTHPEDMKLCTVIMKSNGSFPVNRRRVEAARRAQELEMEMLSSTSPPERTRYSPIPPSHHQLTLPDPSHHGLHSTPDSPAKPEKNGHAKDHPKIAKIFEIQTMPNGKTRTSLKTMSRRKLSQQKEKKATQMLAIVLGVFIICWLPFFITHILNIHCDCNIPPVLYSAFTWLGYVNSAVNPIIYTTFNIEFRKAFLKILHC
# Sequence of Sodium-dependent dopamine transporter (Q01959 whole entry): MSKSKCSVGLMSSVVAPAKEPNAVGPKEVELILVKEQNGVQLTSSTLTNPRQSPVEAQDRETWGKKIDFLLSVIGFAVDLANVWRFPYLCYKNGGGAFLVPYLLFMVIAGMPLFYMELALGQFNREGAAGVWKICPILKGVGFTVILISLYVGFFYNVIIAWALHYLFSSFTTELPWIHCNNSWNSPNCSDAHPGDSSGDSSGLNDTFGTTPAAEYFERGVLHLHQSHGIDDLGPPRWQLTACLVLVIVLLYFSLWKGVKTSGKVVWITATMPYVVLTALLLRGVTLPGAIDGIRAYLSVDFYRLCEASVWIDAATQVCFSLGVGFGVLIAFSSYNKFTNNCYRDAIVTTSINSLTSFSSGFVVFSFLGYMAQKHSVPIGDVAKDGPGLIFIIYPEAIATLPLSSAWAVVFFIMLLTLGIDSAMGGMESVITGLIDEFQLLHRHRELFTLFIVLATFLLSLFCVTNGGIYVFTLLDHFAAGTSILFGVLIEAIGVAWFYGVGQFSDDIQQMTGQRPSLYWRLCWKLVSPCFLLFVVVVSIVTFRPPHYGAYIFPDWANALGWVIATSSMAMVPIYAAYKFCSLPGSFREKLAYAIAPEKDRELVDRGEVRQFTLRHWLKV
# Sequence of 5-hydroxytryptamine receptor 5A (P47898 whole entry): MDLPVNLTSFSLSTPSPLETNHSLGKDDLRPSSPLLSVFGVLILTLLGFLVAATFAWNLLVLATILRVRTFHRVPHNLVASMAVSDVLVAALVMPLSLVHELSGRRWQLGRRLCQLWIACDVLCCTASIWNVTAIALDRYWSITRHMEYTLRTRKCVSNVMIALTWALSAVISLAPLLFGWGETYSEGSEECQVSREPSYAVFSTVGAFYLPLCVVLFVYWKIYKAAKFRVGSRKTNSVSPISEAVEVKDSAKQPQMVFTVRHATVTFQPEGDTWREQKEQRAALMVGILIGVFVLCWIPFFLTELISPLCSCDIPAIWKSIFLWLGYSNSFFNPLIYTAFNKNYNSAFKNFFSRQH
# Sequence of 5-hydroxytryptamine receptor 6 (P50406 whole entry): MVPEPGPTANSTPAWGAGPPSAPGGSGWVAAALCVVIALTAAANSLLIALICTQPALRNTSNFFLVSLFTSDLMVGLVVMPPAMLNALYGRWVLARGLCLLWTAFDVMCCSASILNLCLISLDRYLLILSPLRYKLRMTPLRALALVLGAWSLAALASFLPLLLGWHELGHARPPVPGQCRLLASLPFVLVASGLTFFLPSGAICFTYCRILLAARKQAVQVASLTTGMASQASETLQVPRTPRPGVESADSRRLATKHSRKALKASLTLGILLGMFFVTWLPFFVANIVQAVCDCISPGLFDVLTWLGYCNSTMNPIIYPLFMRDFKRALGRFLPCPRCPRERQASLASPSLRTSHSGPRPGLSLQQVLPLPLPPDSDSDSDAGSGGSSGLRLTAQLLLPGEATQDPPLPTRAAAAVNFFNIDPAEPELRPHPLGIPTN
# Sequence of 5-hydroxytryptamine receptor 7 (P34969 whole entry): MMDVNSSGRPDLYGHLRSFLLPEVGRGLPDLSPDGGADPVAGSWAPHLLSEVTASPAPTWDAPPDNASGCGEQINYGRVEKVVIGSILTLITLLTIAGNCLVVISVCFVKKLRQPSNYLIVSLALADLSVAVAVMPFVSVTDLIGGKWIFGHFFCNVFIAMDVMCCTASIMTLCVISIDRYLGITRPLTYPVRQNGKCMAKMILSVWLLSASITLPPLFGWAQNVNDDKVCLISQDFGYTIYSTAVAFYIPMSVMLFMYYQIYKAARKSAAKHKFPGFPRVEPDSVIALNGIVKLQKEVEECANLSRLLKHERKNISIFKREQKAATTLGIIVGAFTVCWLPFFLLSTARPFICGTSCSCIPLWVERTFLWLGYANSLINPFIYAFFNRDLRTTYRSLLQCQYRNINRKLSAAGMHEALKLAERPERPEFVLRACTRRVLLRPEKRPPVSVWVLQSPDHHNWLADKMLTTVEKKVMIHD
smiles,measurement,setting,value
CN(CCc1ccccc1)C1CCC(c2c[nH]c3ccc(C#N)cc23)C1 (stereo not drawn),IC50,[1],6.2 nM
CN(Cc1ccccc1)C1CCC(c2c[nH]c3ccc(C#N)cc23)C1 (stereo not drawn),IC50,[1],5.3 nM
CCN(CC)C1CCC(c2c[nH]c3ccc(C#N)cc23)C1 (stereo not drawn),IC50,[1],6.2 nM
Fc1ccc2[nH]cc(C3CCC(N4CCCC4)C3)c2c1 (stereo not drawn),IC50,[1],2.9 nM
CN(C)[C@H]1CC[C@H](c2c[nH]c3ccc(C#N)cc23)C1,IC50,[1],0.97 nM
CN(C)C1CCC(c2c[nH]c3cccc(F)c23)C1 (stereo not drawn),IC50,[1],31 nM
CN(C)[C@H]1CC[C@@H](c2c[nH]c3ccc(C#N)cc23)C1,IC50,[1],0.38 nM
CN(C)C1CCC(c2c[nH]c3c(Cl)cccc23)C1 (stereo not drawn),IC50,[1],1.4 nM
N#Cc1ccc2[nH]cc(C3CCC(N4CCOCC4)C3)c2c1 (stereo not drawn),IC50,[1],110 nM
N#Cc1ccc2[nH]cc(C3CCC(N4CCc5ccccc5C4)C3)c2c1 (stereo not drawn),IC50,[1],6.5 nM
CN(C)[C@@H]1CC[C@@H](c2c[nH]c3ccc(F)cc23)C1,IC50,[1],2.8 nM
N#Cc1ccc2[nH]cc(C3CCC(NCc4ccccc4)C3)c2c1 (stereo not drawn),IC50,[1],15 nM
N#Cc1ccc2[nH]cc(C3CCC(NCCc4ccccc4)C3)c2c1 (stereo not drawn),IC50,[1],10 nM
N#Cc1ccc2[nH]cc(C3CCC(N4CCCC4)C3)c2c1 (stereo not drawn),IC50,[1],3 nM
CN(C)C1CCC(c2c[nH]c3ccc(F)cc23)C1 (stereo not drawn),IC50,[1],1.7 nM
CN(C)C1CCC(c2c[nH]c3cccc(Br)c23)C1 (stereo not drawn),IC50,[1],5.3 nM
CNC1CCC(c2c[nH]c3ccc(C#N)cc23)C1 (stereo not drawn),IC50,[1],8.5 nM
CCN(C)C1CCC(c2c[nH]c3ccc(C#N)cc23)C1 (stereo not drawn),IC50,[1],1.6 nM
N#Cc1ccc2[nH]cc(C3CCC(N4CCCCC4)C3)c2c1 (stereo not drawn),IC50,[1],65 nM
CCN(C)C1CCC(c2c[nH]c3ccc(F)cc23)C1 (stereo not drawn),IC50,[1],3.7 nM
CN(C)[C@H]1CC[C@H](c2c[nH]c3ccc(F)cc23)C1,IC50,[1],5.9 nM
CN(C)C1CCC(c2c[nH]c3c(Br)cccc23)C1 (stereo not drawn),IC50,[1],1.6 nM
CN(C)[C@@H]1CC[C@@H](c2c[nH]c3ccc(C#N)cc23)C1,IC50,[1],1.3 nM
N#Cc1ccc2[nH]cc(C3CCC(N4Cc5ccccc5C4)C3)c2c1 (stereo not drawn),IC50,[1],6.8 nM
CCN(CC)C1CCC(c2c[nH]c3ccc(F)cc23)C1 (stereo not drawn),IC50,[1],7.3 nM
CCNC1CCC(c2c[nH]c3ccc(C#N)cc23)C1 (stereo not drawn),IC50,[1],6.6 nM
"CN(C)[C@@H]1CC[C@H](c2c[nH]c3ccc(F)cc23)C1 (single isomer, unassigned)",IC50,[1],2.4 nM
CN(C)C1CCC(c2c[nH]c3ccc(Br)cc23)C1 (stereo not drawn),IC50,[1],4.3 nM
N#Cc1ccc2[nH]cc(C3CCC(N)C3)c2c1 (stereo not drawn),IC50,[1],32 nM
CN(C)C1CCC(c2c[nH]c3ccc(Cl)cc23)C1 (stereo not drawn),IC50,[1],3 nM
CN(C)C1CCC(c2c[nH]c3cc(F)ccc23)C1 (stereo not drawn),IC50,[1],5.1 nM
CCCNC1CCC(c2c[nH]c3ccc(C#N)cc23)C1 (stereo not drawn),IC50,[1],30 nM
CN(C)C1CCC(c2c[nH]c3c(F)cccc23)C1 (stereo not drawn),IC50,[1],3.3 nM
CN(C)C1CCC(c2c[nH]c3ccc(C#N)cc23)C1 (stereo not drawn),IC50,[1],0.48 nM
CN(C)[C@@H]1CC[C@H](c2c[nH]c3ccc(C#N)cc23)C1,IC50,[1],0.22 nM
same,IC50,[2],6900 nM
same,IC50,[3],1300 nM
same,IC50,[4],1300 nM
same,IC50,[5],340 nM
same,IC50,[6],840 nM
same,IC50,[7],> 10000 nM
same,IC50,[8],> 10000 nM
same,IC50,[9],> 30000 nM
same,IC50,[10],> 1000 nM
same,IC50,[11],37 nM
same,IC50,[12],> 1000 nM
same,IC50,D(1A) dopamine receptor,7200 nM
same,IC50,D(2) dopamine receptor,> 30000 nM
same,Activity,Rattus norvegicus [13],Dose-dependent effect
same,Activity,Rattus norvegicus [14],150%
same,Activity,Rattus norvegicus [15],Active
same,Drug uptake,Brain,1000 nM
same,concentration at 2 h,[16],820 nM
same,bioavailability,[17],51%
same,Tmax,[18],60 min
same,half-life,[19],33 min
CN(C)C1CCC(c2c[nH]c3cc(Cl)ccc23)C1 (stereo not drawn),IC50,[1],6.5 nM
CN(C)C1CCC(c2c[nH]c3cc(Br)ccc23)C1 (stereo not drawn),IC50,[1],9.6 nM
